Shown are actives, neighbours in structure and some others; about 3% of the full set was active somewhere.
Lipid droplet: modulators of hepatic lipid droplet formation; inhibition, % at 6.5 µM; AML12 mouse hepatocytes, oleate lipid droplets, BODIPY imaging; 240,000 tested, 0.4% active;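 active means lipid droplet intensity inhibited by at least 50%, with more than 500 cells counted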
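Material – AML12 mouse liver cells · Also added – oleate loading, 100 µM · Compound dosing – 6.5 µM single-point dosing · Times – overnight treatment with compound plus oleate · Measured by – fluorescence imaging, 20x objective, two fields per well · Read-out – percent inhibition of filter-corrected integrated lipid droplet intensity per well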
NPR2 activator: GC-B (human) receptor activation | HEK293-GC-B cells, CNP EC30, cGMP TR-FRET; 0% at EC30 CNP, 100% saturating CNP | P20594 | 370,000 tested, 0.11% active | activation, % at 10 µM;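 active means activation at 10 µM reaching about 35% in either raw or pattern-adjusted values, limit read from the data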
aDG glyco up: alpha-DG glycosylation activation; 360,000 tested, 0.22% active; AID 624168; activation, % at 10 µM; Pro5-aDG cells, alpha-DG glycosylation AlphaScreen (IIH6); 0% Pro5, 100% B10-LARGE cell signal;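 active means activation of at least 8% versus controls, or a plate z-score of at least 8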;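 further: Pro5 are CHO cells carrying HIG-tagged alpha-DG that lacks glycosylation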
NR3A LBD binder: modulators (binders) of human NR3A ligand-binding domain; NR3A LBD differential scanning fluorimetry, Tm shift; 0% = protein alone, 100% = glycine-bound protein; 340,000 tested, 2.5% active; Tm shift relative to glycine control, % at 25 µM;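 active means melting temperature shift of at least 10% of the positive control shift, at one fixed dose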
GASC-1 inh: human JMJD2C demethylase inhibition | Q9H3R0 | GST-JMJD2C(1-420) H3K9me3 demethylation, DELFIA europium | inhibition, % at 2.35 µM | 330,000 tested, 0.069% active;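 active means more than half of a compound's replicate wells show inhibition beyond 50%, single wells judged on their own value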;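 further: signal counts dimethyl H3K9 product captured on neutravidin plate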
NPR1 activator: GC-A (human) enzyme activation; P16066; HEK293 GC-A cells, cGMP TR-FRET, EC30 ANP; 0% at EC30 ANP, 100% saturating ANP; activation, % at 10 µM; 370,000 tested, 0.14% active; AID 1671463; in the data active means activation above about 40%
Hits are given with their value.

`COc1ccc(/C=N/Nc2nc(NCc3ccco3)nc(Nc3ccc(OC)cc3)n2)cc1` gave Lipid droplet inactive, NPR2 activator inactive, aDG glyco up inactive, NR3A LBD binder 17.8, GASC-1 inh inactive and NPR1 activator inactive.
For CCOc1ccc(S(=O)(=O)Nc2ccccc2C(=O)N/N=C/c2c(OC)ccc3ccccc23)cc1 the results were Lipid droplet inactive, NPR2 activator inactive, aDG glyco up inactive, NR3A LBD binder 22.1, GASC-1 inh inactive and NPR1 activator inactive.
`O=C(CSc1nc2ccccc2n1S(=O)(=O)c1ccccc1)N1CCCCC1` gave NPR2 activator inactive, aDG glyco up inactive, NR3A LBD binder 14, GASC-1 inh inactive and NPR1 activator inactive.
COc1ccc(CCNc2ccc(C(CC(N)=O)NC(=O)c3cc(OC)ccc3OC)cc2[N+](=O)[O-])cc1 (stereo unspecified) was read as Lipid droplet inactive, NPR2 activator inactive, aDG glyco up inactive, NR3A LBD binder 42.3, GASC-1 inh inactive and NPR1 activator inactive.
O=C(c1cc(S(=O)(=O)N2CCCCC2)ccc1Cl)N1CCOCC1 was read as Lipid droplet inactive, NPR2 activator inactive, aDG glyco up inactive, NR3A LBD binder inactive, GASC-1 inh inactive and NPR1 activator inactive.
Screening Cc1cccc(NC(=O)Nc2ccc(Cl)cc2)n1 returned Lipid droplet inactive, NPR2 activator inactive, aDG glyco up inactive, NR3A LBD binder inactive, GASC-1 inh inactive and NPR1 activator inactive.
Cc1ccccc1Cn1cc(CN2[C@@H](C)COc3cc(Br)ccc3S2(=O)=O)nn1 was read as NPR2 activator inactive and NPR1 activator inactive.
COc1cc(/C=C2/SC(=S)NC2=O)ccc1OS(=O)(=O)c1ccc(C)cc1 was read as Lipid droplet inactive, aDG glyco up inactive, NR3A LBD binder inactive and GASC-1 inh inactive.
Screening c1ccc(Cn2c(SCC3CCC3)nnc2-c2cccnc2)cc1 returned NPR2 activator inactive and NPR1 activator inactive.
`CCCc1ccc(Oc2c(-c3ccc(O)c(C)c3O)n[nH]c2C)cc1` gave NPR2 activator inactive, aDG glyco up inactive, NR3A LBD binder inactive, GASC-1 inh inactive and NPR1 activator inactive.
For Cc1ccc(S(=O)(=O)N2CCN(C(=O)c3cc(S(=O)(=O)N4CCOCC4)ccc3Cl)CC2)c(C)c1 the results were NPR2 activator inactive, aDG glyco up inactive, NR3A LBD binder 12 and NPR1 activator inactive.
`COc1ccc(CNC(=O)CN2C(=O)COc3ccc(S(=O)(=O)N4CCC(C)CC4)cc32)cc1` gave Lipid droplet inactive, NPR2 activator inactive, aDG glyco up inactive, NR3A LBD binder 45.4, GASC-1 inh inactive and NPR1 activator inactive.
`O=C(Nc1ccccc1)c1ccc(-c2ccc(Br)cc2)o1` gave Lipid droplet inactive, NPR2 activator inactive, aDG glyco up inactive, NR3A LBD binder 19, GASC-1 inh inactive and NPR1 activator inactive.
CCN(CC)C(=O)CC(c1cc(OC)c(OC)c(OC)c1)c1c(OC)cc(OC)c2ccc(=O)oc12 (stereo unspecified) was read as Lipid droplet inactive, NPR2 activator inactive, aDG glyco up inactive, NR3A LBD binder inactive, GASC-1 inh inactive and NPR1 activator inactive.
`COc1ccc(C/C(N)=N/OC(=O)c2cccc([N+](=O)[O-])c2)cc1` gave Lipid droplet inactive, NPR2 activator inactive, aDG glyco up inactive, NR3A LBD binder 13.7, GASC-1 inh inactive and NPR1 activator inactive.
COc1ccc(NC(=O)CSc2nnc(-c3cccc(O)c3)o2)cc1 was read as Lipid droplet inactive, NPR2 activator inactive, aDG glyco up inactive, NR3A LBD binder 14, GASC-1 inh inactive and NPR1 activator inactive.
For CC(C)CCC(O)(CCC(C)C)C(=O)NN1CCCCC1 the results were Lipid droplet inactive, NPR2 activator inactive, aDG glyco up inactive, NR3A LBD binder inactive, GASC-1 inh inactive and NPR1 activator inactive.
O=C(Nc1cc(S(=O)(=O)Nc2ccccc2Cl)ccc1O)c1cc2c(s1)CCCC2 was read as Lipid droplet inactive, NPR2 activator inactive, aDG glyco up inactive, NR3A LBD binder 12, GASC-1 inh inactive and NPR1 activator inactive.
O=C(O)CN1C(=O)/C(=C\c2cccc(OCc3ccccc3F)c2)SC1=S was read as Lipid droplet inactive, NPR2 activator inactive, aDG glyco up inactive, NR3A LBD binder 31, GASC-1 inh inactive and NPR1 activator inactive.
CCOC(=O)c1cnc2ccc(C(=O)OC)cc2c1NCCc1ccc(OC)c(OC)c1 was read as Lipid droplet inactive, NPR2 activator 36.2, aDG glyco up inactive, NR3A LBD binder inactive, GASC-1 inh inactive and NPR1 activator inactive.
`Cc1cccc(NC(=O)CSc2nc3[nH]ncc3c(=O)n2-c2ccccc2)c1` gave Lipid droplet inactive and GASC-1 inh inactive.
For CS(=O)(=O)NNC(=O)c1cc2cc3ccccc3nc2s1 the results were Lipid droplet inactive, NPR2 activator inactive, aDG glyco up inactive, NR3A LBD binder inactive, GASC-1 inh inactive and NPR1 activator inactive.
`Cc1nc(C(F)(F)F)ccc1C(=O)N1CCC1(C)C(=O)NCc1cccs1` (stereo unspecified) gave NPR2 activator inactive, aDG glyco up inactive and NPR1 activator inactive.
COc1ccc(C(=O)CC(Nc2ccc([N+](=O)[O-])cc2)c2ccc(Cl)cc2)cc1 (stereo unspecified) was read as Lipid droplet inactive, NPR2 activator inactive, aDG glyco up inactive, NR3A LBD binder 11, GASC-1 inh inactive and NPR1 activator inactive.
For CSc1nc(-c2ccccc2)c(C#N)c(=O)[nH]1 the results were Lipid droplet inactive, NPR2 activator inactive, aDG glyco up inactive, NR3A LBD binder inactive, GASC-1 inh inactive and NPR1 activator inactive.
For COc1cc(/C=C2/SC(=Nc3ccc(O)cc3)NC2=O)cc(OC)c1O the results were Lipid droplet inactive, NPR2 activator inactive, aDG glyco up inactive, NR3A LBD binder 10.9, GASC-1 inh inactive and NPR1 activator inactive.
For COc1ccc(Oc2c(-c3ccc(O)cc3O)n[nH]c2C)cc1 the results were NPR2 activator inactive, aDG glyco up inactive, NR3A LBD binder inactive, GASC-1 inh inactive and NPR1 activator 44.
`CCOC(=O)c1cnc2ccc(OCC)cc2c1NCc1ccccc1OC` gave Lipid droplet inactive, NPR2 activator inactive, aDG glyco up inactive, NR3A LBD binder 20.1, GASC-1 inh inactive and NPR1 activator inactive.
Screening O=C(N/N=C/c1cccnc1)c1cccc(Br)c1 returned Lipid droplet inactive, NPR2 activator inactive, aDG glyco up inactive, NR3A LBD binder inactive, GASC-1 inh inactive and NPR1 activator inactive.
C[C@@H](CO)N(CCc1cn(Cc2ccccc2)nn1)S(=O)(=O)c1ccccc1Br was read as NPR2 activator inactive and NPR1 activator inactive.
For O=C(c1cc(Cl)cc(Cl)c1)N1CC[C@H]2[C@H](CCCN2Cc2ccccc2)C1 the results were NPR2 activator inactive and NPR1 activator inactive.

Screens deposited in PubChem by several laboratories.
